Measured values gathered from unrelated publications.
Compare with care: the assays were run in different laboratories.

SMILES | target or system | test | system | conditions | measurement | result
O=C(Nc1cncc(-c2nc3ccccc3o2)c1)c1cc([N+](=O)[O-])c(N2CCNCC2)cc1Cl | – | metabolic stability | CD-1 mouse, liver microsomes | 1 µM, 1 h, pH 7.4 | scaled CLint | 10 mL/min/kg
Fc1ccc(Nc2nc(-c3ccccn3)nc3ccccc23)cc1 | – | metabolic stability | mouse, liver microsomes | – | microsomal CLint | 138 µL/min/mg
CCn1cnc2c(=O)[nH]c(N)nc21.NCCNCCN.[Pt+2] | CCRF-CEM | cell growth or viability, WST-1 | – | – | IC50 | > 0.1 mM
O=C(Nc1cccc(-c2ncco2)c1)c1cc([N+](=O)[O-])c(F)cc1F | – | metabolic stability | CD-1 mouse, liver microsomes | 1 µM, 1 h, pH 7.4 | scaled CLint | 2200 mL/min/kg
CN1CCN(c2nc(-c3ccccn3)nc3ccccc23)CC1 | – | metabolic stability | mouse, liver microsomes | – | microsomal CLint | 19 µL/min/mg
COc1ccc(CC(CC(=O)O)C(=O)O)cc1OC (stereo not drawn) | Huh7.5 | cell growth or viability, MTT | – | – | CC50 | > 5 mM
NC(=O)c1cnc2[nH]ccc2c1N[C@@H]1[C@@H]2CC3C[C@H]1C[C@@](O)(C3)C2 | ATP-binding cassette sub-family C member 4 (ABCC4, Homo sapiens, UniProt O15439) | transporter uptake, inhibitor, radiometric | Sf9 | 100 µM, 5 min, pH 7, cell membranes | inhibition | < 50%
Oc1c(Br)cc(Cl)c2cccnc12 | – | – | Sprague-Dawley rat, plasma | oral, 20 mg/kg | Vd/F | 39.9 L/kg
COC[C@@H](Cc1ccc(OC)c(OC)c1)[C@@H](COC)Cc1ccc(OC)c(OC)c1 | Huh7.5 | cell growth or viability, MTT | – | – | CC50 | 5 mM
